The results in this text go back to ChEMBL document CHEMBL4024771, “Optimization of Orally Bioavailable Enhancer of Zeste Homolog 2 (EZH2) Inhibitors Using Ligand and Property-Based Design Strategies: Identification of Development Candidate …” (J Med Chem, 2018).

For orientation: IC50 means the concentration at which inhibition is half-maximal. Broadly, the microsomal CLint is the rate of metabolic loss divided by the concentration. As a reminder, the Ki is a measure of affinity in units of concentration, obtained from inhibition or displacement. In general, logD refers to the decadic logarithm of the distribution of all forms, ionised or not, between an organic phase and buffer at a given pH. Read a low logD as lower lipophilicity.

Chain of Histone-lysine N-methyltransferase EZH2 (Homo sapiens, UniProt Q15910, Y641N) (Q15910 whole entry Y641N): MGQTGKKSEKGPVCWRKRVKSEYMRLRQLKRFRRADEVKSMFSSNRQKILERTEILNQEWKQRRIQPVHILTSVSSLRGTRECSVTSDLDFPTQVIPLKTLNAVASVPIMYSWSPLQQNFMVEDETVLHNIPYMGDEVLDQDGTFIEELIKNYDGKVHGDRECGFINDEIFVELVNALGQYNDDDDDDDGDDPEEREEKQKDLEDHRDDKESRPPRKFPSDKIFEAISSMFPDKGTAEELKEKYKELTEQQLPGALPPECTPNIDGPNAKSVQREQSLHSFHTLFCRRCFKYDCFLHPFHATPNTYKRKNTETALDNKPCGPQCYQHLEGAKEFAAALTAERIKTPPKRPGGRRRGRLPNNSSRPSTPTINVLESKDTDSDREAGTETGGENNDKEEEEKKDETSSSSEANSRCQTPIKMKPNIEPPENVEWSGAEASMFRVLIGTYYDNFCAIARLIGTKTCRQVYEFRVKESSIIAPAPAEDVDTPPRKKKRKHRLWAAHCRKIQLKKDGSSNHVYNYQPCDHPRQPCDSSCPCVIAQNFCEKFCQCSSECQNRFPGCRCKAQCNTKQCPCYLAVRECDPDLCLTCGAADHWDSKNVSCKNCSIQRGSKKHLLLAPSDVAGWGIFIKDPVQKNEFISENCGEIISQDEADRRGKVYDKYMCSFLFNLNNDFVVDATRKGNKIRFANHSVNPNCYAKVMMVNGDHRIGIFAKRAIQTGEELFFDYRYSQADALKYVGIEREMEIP

System in the first data set: not listed separately
Put plainly: Kinetic solubility of the compound. Type of data set: physicochemical.
Conditions: not given
`COC(c1cc(Cl)c2c(c1Cl)C(=O)N(Cc1c(C)cc(C)[nH]c1=O)CC2)C1CS(=O)(=O)C1` (single isomer, unassigned): the Kinetic_solubility was determined as 159 µM.

Compound `CCOC(c1cc(Cl)c2c(c1Cl)C(=O)N(Cc1c(C)cc(C)[nH]c1=O)CC2)C1CS(=O)(=O)C1` (single isomer, unassigned) yielded a Kinetic_solubility of 446 µM.

In the case of `CCC(OC)c1cc(Cl)c2c(c1Cl)C(=O)N(Cc1c(C)cc(C)[nH]c1=O)CC2` (single isomer, unassigned; (+)), the Kinetic_solubility stood at 33 µM.

As to `COC(c1cc(Cl)c2c(c1Cl)C(=O)N(Cc1c(C)cc(C)[nH]c1=O)CC2)C1CCOC1` (single isomer, unassigned; (+)), the Kinetic_solubility was determined as 439 µM.

Take `COC(c1cc(Cl)c2c(c1Cl)C(=O)N(Cc1c(C)cc(C)[nH]c1=O)CC2)C1CCOC1` (single isomer, unassigned; (-)10c): the Kinetic_solubility came out at 457 µM.

`COC(c1cc(Cl)c2c(c1Cl)C(=O)N(Cc1c(C)cc(C)[nH]c1=O)CC2)C1CCS(=O)(=O)CC1` (single isomer, unassigned; (-)) returned a Kinetic_solubility of 415 µM.

`COc1cc(C)[nH]c(=O)c1CN1CCc2c(Cl)cc(C(OC)C3CCN(C(=O)CO)CC3)c(Cl)c2C1=O` (single isomer, unassigned; (-)) displayed a Kinetic_solubility of 453 µM.

With `COc1cc(C)[nH]c(=O)c1CN1CCc2c(Cl)cc(C(OC)C3CCOC3)c(Cl)c2C1=O` (single isomer, unassigned; form 1), the Kinetic_solubility worked out at 521 µM.

`COc1cc(C)[nH]c(=O)c1CN1CCc2c(Cl)cc(C(OC)C3CCOC3)c(Cl)c2C1=O` (stereo in doubt; 22b): the Kinetic_solubility came out at 439 µM.

For a further data set, the target named is Histone-lysine N-methyltransferase EZH2 (Homo sapiens, UniProt Q15910). The data set is described as follows: Inhibition of EZH2 in human KARPAS422 cells assessed as reduction in H3K27me3 level after 72 hrs by ELISA.
Chain of Histone-lysine N-methyltransferase EZH2 (Homo sapiens, UniProt Q15910) (Q15910 whole entry): as the sequence (Q15910 whole entry Y641N) above, with N641Y counted along it
Conditions: not given
(In general: In an ELISA, binding on a coated surface is turned into a signal by an enzyme label.)
In the case of `CCOC(c1cc(Cl)c2c(c1Cl)C(=O)N(Cc1c(C)cc(C)[nH]c1=O)CC2)C1CS(=O)(=O)C1` (single isomer, unassigned), the IC50 stood at 6080 nM.

Consider `CCC(OC)c1cc(Cl)c2c(c1Cl)C(=O)N(Cc1c(C)cc(C)[nH]c1=O)CC2` (single isomer, unassigned; (+)), for which the IC50 worked out at 72 nM.

On to `COC(c1cc(Cl)c2c(c1Cl)C(=O)N(Cc1c(C)cc(C)[nH]c1=O)CC2)C1CCOC1` (single isomer, unassigned; (+)), for which the IC50 was determined as 47 nM.

For the compound `COC(c1cc(Cl)c2c(c1Cl)C(=O)N(Cc1c(C)cc(C)[nH]c1=O)CC2)C1CCOC1` (single isomer, unassigned; (-)10c), the IC50 came to 494 nM.

On to `COc1cc(C)[nH]c(=O)c1CN1CCc2c(Cl)cc(C(OC)C3CCOC3)c(Cl)c2C1=O` (single isomer, unassigned; form 1), for which the IC50 stood at 110 nM.

For the compound `COc1cc(C)[nH]c(=O)c1CN1CCc2c(Cl)cc(C(OC)C3CCOC3)c(Cl)c2C1=O` (stereo in doubt; 22b), the IC50 came out at 16 nM.

System in another data set: not listed separately
The data set is described as follows: Passive permeability in MDCK cells at 2 uM after 90 mins by LC-MS/MS analysis. Type of data set: ADME, cell-based, Canis lupus familiaris. Conditions: dog, MDCK; read-out: permeability. Summed up:
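Low-efflux MDCK cells (MDCK-LE) on 96-well inserts, used on day 4. Monodirectional transport of 2 μM drug in transport buffer with 0.1% DMSO at 37 °C. Donor and receiver sampled at 0 and 90 min for LC−MS/MS. Donor pH 6.5 and 7.4, receiver pH 7.4.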
With `CCC(OC)c1cc(Cl)c2c(c1Cl)C(=O)N(Cc1c(C)cc(C)[nH]c1=O)CC2` (single isomer, unassigned; (+)), the Papp at […], 2 µM amounted to 18.2 ×10⁻⁶ cm/s.

Staying with this data set, now noted: dog, mdck, […], 2 µM.
As for `COC(c1cc(Cl)c2c(c1Cl)C(=O)N(Cc1c(C)cc(C)[nH]c1=O)CC2)C1CS(=O)(=O)C1` (single isomer, unassigned), the permeability is on record as 6.1 ×10⁻⁶ cm/s.

For the compound `CCOC(c1cc(Cl)c2c(c1Cl)C(=O)N(Cc1c(C)cc(C)[nH]c1=O)CC2)C1CS(=O)(=O)C1` (single isomer, unassigned), the permeability worked out at 7.7 ×10⁻⁶ cm/s.

`COC(c1cc(Cl)c2c(c1Cl)C(=O)N(Cc1c(C)cc(C)[nH]c1=O)CC2)C1CCOC1` (single isomer, unassigned; (+)) came in with a permeability of 18.7 ×10⁻⁶ cm/s.

For the compound `COC(c1cc(Cl)c2c(c1Cl)C(=O)N(Cc1c(C)cc(C)[nH]c1=O)CC2)C1CCOC1` (single isomer, unassigned; (-)10c), the permeability stood at 15.4 ×10⁻⁶ cm/s.

Turning to `COC(c1cc(Cl)c2c(c1Cl)C(=O)N(Cc1c(C)cc(C)[nH]c1=O)CC2)C1CCS(=O)(=O)CC1` (single isomer, unassigned; (-)), the permeability was 5.7 ×10⁻⁶ cm/s.

The compound `COc1cc(C)[nH]c(=O)c1CN1CCc2c(Cl)cc(C(OC)C3CCN(C(=O)CO)CC3)c(Cl)c2C1=O` (single isomer, unassigned; (-)) came in with a permeability of 1.1 ×10⁻⁶ cm/s.

`COc1cc(C)[nH]c(=O)c1CN1CCc2c(Cl)cc(C(OC)C3CCOC3)c(Cl)c2C1=O` (single isomer, unassigned; form 1): the permeability came out at 8.4 ×10⁻⁶ cm/s.

Regarding `COc1cc(C)[nH]c(=O)c1CN1CCc2c(Cl)cc(C(OC)C3CCOC3)c(Cl)c2C1=O` (stereo in doubt; 22b), the permeability came to 7.2 ×10⁻⁶ cm/s.

The test system of a further data set is KARPAS-422. The data set is described as follows: Antiproliferative activity against human KARPAS422 cells after 72 hrs by resazurin assay. It counts as functional, cell-based. The settings on record: karpas-422. In general terms: Resazurin is reduced to fluorescent resorufin, in cell work by metabolically active cells.
On to `COC(c1cc(Cl)c2c(c1Cl)C(=O)N(Cc1c(C)cc(C)[nH]c1=O)CC2)C1CS(=O)(=O)C1` (single isomer, unassigned), for which the IC50 was 4830 nM.

Compound `CCOC(c1cc(Cl)c2c(c1Cl)C(=O)N(Cc1c(C)cc(C)[nH]c1=O)CC2)C1CS(=O)(=O)C1` (single isomer, unassigned) registered a half-inhibitory concentration (IC50) of 5560 nM.

`CCC(OC)c1cc(Cl)c2c(c1Cl)C(=O)N(Cc1c(C)cc(C)[nH]c1=O)CC2` (single isomer, unassigned; (+)) returned an IC50 of 183 nM.

In turn, `COC(c1cc(Cl)c2c(c1Cl)C(=O)N(Cc1c(C)cc(C)[nH]c1=O)CC2)C1CCOC1` (single isomer, unassigned; (+)) registered an IC50 of 50 nM.

Compound `COC(c1cc(Cl)c2c(c1Cl)C(=O)N(Cc1c(C)cc(C)[nH]c1=O)CC2)C1CCOC1` (single isomer, unassigned; (-)10c) displayed an IC50 of 406 nM.

The compound `COC(c1cc(Cl)c2c(c1Cl)C(=O)N(Cc1c(C)cc(C)[nH]c1=O)CC2)C1CCS(=O)(=O)CC1` (single isomer, unassigned; (-)) showed a half-maximal inhibitory concentration (IC50) of 970 nM.

In the case of `COc1cc(C)[nH]c(=O)c1CN1CCc2c(Cl)cc(C(OC)C3CCN(C(=O)CO)CC3)c(Cl)c2C1=O` (single isomer, unassigned; (-)), the half-inhibitory concentration (IC50) worked out at 250 nM.

In turn, `COc1cc(C)[nH]c(=O)c1CN1CCc2c(Cl)cc(C(OC)C3CCOC3)c(Cl)c2C1=O` (single isomer, unassigned; form 1) showed an IC50 of 113 nM.

As to `COc1cc(C)[nH]c(=O)c1CN1CCc2c(Cl)cc(C(OC)C3CCOC3)c(Cl)c2C1=O` (stereo in doubt; 22b), half-maximal inhibition (IC50) required 24 nM.

The test system of another data set is Liver. The data set is described as follows: Intrinsic clearance in human liver microsomes assessed per mg protein at 1 uM preincubated for 10 mins followed by NADPH addition measured after 45 mins by LC-MS/MS analysis. Type of data set: ADME, microsome. The settings on record: microsomes, 0.75 h, 1 µM. An outline of the steps: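 Test compound (1 μM) with pooled liver microsomes (0.8 mg/mL protein) in 100 mM potassium phosphate pH 7.4, 10 min preincubation, started with 2 mM NADPH, 45 min at 37 °C, in triplicate. Samples quenched with cold methanol containing buspirone internal standard, analysed by LC−MS/MS. CLint derived from t1/2 of parent loss (log-linear slope).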
`COC(c1cc(Cl)c2c(c1Cl)C(=O)N(Cc1c(C)cc(C)[nH]c1=O)CC2)C1CS(=O)(=O)C1` (single isomer, unassigned) registered a microsomal CLint of 23 µL/min/mg.

The compound `CCOC(c1cc(Cl)c2c(c1Cl)C(=O)N(Cc1c(C)cc(C)[nH]c1=O)CC2)C1CS(=O)(=O)C1` (single isomer, unassigned) had a microsomal CLint of 45.7 µL/min/mg. Compared with the last compound, the microsomal CLint is about 2-fold higher.

Compound `CCC(OC)c1cc(Cl)c2c(c1Cl)C(=O)N(Cc1c(C)cc(C)[nH]c1=O)CC2` (single isomer, unassigned; (+)) registered a microsomal CLint of 105 µL/min/mg.

Regarding `COC(c1cc(Cl)c2c(c1Cl)C(=O)N(Cc1c(C)cc(C)[nH]c1=O)CC2)C1CCOC1` (single isomer, unassigned; (+)), the microsomal CLint was found to be 128 µL/min/mg.

For the compound `COC(c1cc(Cl)c2c(c1Cl)C(=O)N(Cc1c(C)cc(C)[nH]c1=O)CC2)C1CCOC1` (single isomer, unassigned; (-)10c), the intrinsic metabolic clearance (microsomal CLint) stood at 93.3 µL/min/mg. This microsomal CLint and that of the compound before are within 1.5-fold of each other.

For `COC(c1cc(Cl)c2c(c1Cl)C(=O)N(Cc1c(C)cc(C)[nH]c1=O)CC2)C1CCS(=O)(=O)CC1` (single isomer, unassigned; (-)), the microsomal CLint was 15 µL/min/mg.

As to `COc1cc(C)[nH]c(=O)c1CN1CCc2c(Cl)cc(C(OC)C3CCN(C(=O)CO)CC3)c(Cl)c2C1=O` (single isomer, unassigned; (-)), the microsomal CLint turned out to be 12.6 µL/min/mg.

In turn, `COc1cc(C)[nH]c(=O)c1CN1CCc2c(Cl)cc(C(OC)C3CCOC3)c(Cl)c2C1=O` (single isomer, unassigned; form 1) had a microsomal CLint of 97.2 µL/min/mg.

Compound `COc1cc(C)[nH]c(=O)c1CN1CCc2c(Cl)cc(C(OC)C3CCOC3)c(Cl)c2C1=O` (stereo in doubt; 22b) displayed a microsomal CLint of 66.9 µL/min/mg. This microsomal CLint and that of the compound before are within 1.5-fold of each other.

The next data set concerns the target Histone-lysine N-methyltransferase EZH2 (Homo sapiens, UniProt Q15910, Y641N). The data set is described as follows: Inhibition of EZH2 Y641N mutant (unknown origin) using oligonucleosomes as substrate after 60 mins in presence of [3H]SAM by scintillation counting analysis.
Conditions: not given
For the compound `CCOC(c1cc(Cl)c2c(c1Cl)C(=O)N(Cc1c(C)cc(C)[nH]c1=O)CC2)C1CS(=O)(=O)C1` (single isomer, unassigned), the Ki turned out to be 460 nM.

With `CCC(OC)c1cc(Cl)c2c(c1Cl)C(=O)N(Cc1c(C)cc(C)[nH]c1=O)CC2` (single isomer, unassigned; (+)), the Ki amounted to 9 nM.

In the case of `COC(c1cc(Cl)c2c(c1Cl)C(=O)N(Cc1c(C)cc(C)[nH]c1=O)CC2)C1CCOC1` (single isomer, unassigned; (+)), the Ki amounted to 1.9 nM.

In the case of `COC(c1cc(Cl)c2c(c1Cl)C(=O)N(Cc1c(C)cc(C)[nH]c1=O)CC2)C1CCOC1` (single isomer, unassigned; (-)10c), the Ki was found to be 30 nM.

With `COc1cc(C)[nH]c(=O)c1CN1CCc2c(Cl)cc(C(OC)C3CCOC3)c(Cl)c2C1=O` (single isomer, unassigned; form 1), the Ki was 42 nM.

For `COc1cc(C)[nH]c(=O)c1CN1CCc2c(Cl)cc(C(OC)C3CCOC3)c(Cl)c2C1=O` (stereo in doubt; 22b), the Ki amounted to 0.19 nM.

System in the next data set: not listed separately
The data set is described as follows: Lipophilicity, log D of the compound at pH 7.4. The settings on record: buffer, pH 7.4.
The compound `CCOC(c1cc(Cl)c2c(c1Cl)C(=O)N(Cc1c(C)cc(C)[nH]c1=O)CC2)C1CS(=O)(=O)C1` (single isomer, unassigned) had a logD of 2.3.
